An excerpt weighted towards active compounds, which were near 3.1% of everything screened.
rRNA inh HTS = reduced GFP signal of wild-type E. coli, primary screen, bacterial rRNA inhibitor project, GFP/RFP fluorescence, OD600, single point | E. coli WT GFP vs humanized-ribosome RFP mutants, 24 h; stronger effect = lower value; DMSO median 0, no signal -100 | GFP signal change (wild-type ribosome), % (no concentration beside the values) | 350,000 compounds, 1.6% hits | AID 720706, 2013;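 active = significant combined selectivity score with lowered wild-type GFP, culture density cut under 30%, mutant RFP and density less affected; inactive = any of these conditions unmet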
DENV2 CPE rescue = inhibitors of DENV2 cytopathic effect, primary screen, cell-based, plate reader, single concentration; CPE inhibition, % at 9.99 µM; AID 651640, 2012; DENV2-infected cells, cytopathic effect rescue; 350,000 compounds, 1.7% hits; in the data active = CPE inhibition above about 20%, passing the limit was not always enough; inconclusive = no clear call, values can overlap the other calls; tested in BHK-21 cells
miR122 inh = miR-122 Renilla sensor signal increase in Huh7, primary screen, miR-122 inhibitor project, cell-based, single point, plate reader. Huh7 miR-122 Renilla luciferase sensor, 48 h; neutral wells = 0, positive control = 100. activation (reporter increase), % at 12.5 µM. 340,000 compounds, 0.3% hits;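 active = mean replicate activation score at least 90 and every replicate individually at or above 90; inconclusive = only one of the two criteria met; inactive = neither criterion met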;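 also: higher luciferase means less miR-122 activity so hits act as miR-122 inhibitors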
E-sel inducer = E-selectin induction in HUVECs, primary screen, imaging, HUVEC, immunofluorescence imaging, single point; P16581; normalized: neutral wells 0, TNF-alpha wells 100; activation, % at 7.58 µM; 260,000 compounds, 0.37% hits;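 active = mean E-selectin-positive cell signal at least 10% of the positive control, reached in at least 60% of replicates, without over 20% cell loss; inconclusive = no rule given, readout overlaps actives, possibly toxicity-flagged; inactive = the rest, including those meeting only one limit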
Target sequence (P16581 whole entry, looked up): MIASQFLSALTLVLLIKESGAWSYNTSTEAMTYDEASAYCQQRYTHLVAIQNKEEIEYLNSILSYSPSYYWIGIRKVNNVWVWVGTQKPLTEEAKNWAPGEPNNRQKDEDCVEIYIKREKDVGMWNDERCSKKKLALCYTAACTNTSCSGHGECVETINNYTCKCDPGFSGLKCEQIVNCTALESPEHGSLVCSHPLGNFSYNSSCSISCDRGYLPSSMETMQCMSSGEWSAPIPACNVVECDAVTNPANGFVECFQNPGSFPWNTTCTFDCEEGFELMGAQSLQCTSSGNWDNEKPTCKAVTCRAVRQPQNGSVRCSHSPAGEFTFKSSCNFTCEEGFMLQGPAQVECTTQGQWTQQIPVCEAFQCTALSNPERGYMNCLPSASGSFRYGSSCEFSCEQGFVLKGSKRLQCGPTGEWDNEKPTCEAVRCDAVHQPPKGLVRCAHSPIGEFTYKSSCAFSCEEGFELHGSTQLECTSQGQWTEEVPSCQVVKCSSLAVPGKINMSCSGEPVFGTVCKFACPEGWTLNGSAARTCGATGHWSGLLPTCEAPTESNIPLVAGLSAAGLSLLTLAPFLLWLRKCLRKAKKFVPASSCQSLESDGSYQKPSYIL
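Assay system: HUVEC primary endothelial cells. Input: 3,000 HUVEC seeded per well. Doses: one compound dose added by pin transfer. Read-out basis: % PE-positive cells. Benchmarks: TNF-alpha high, DMSO low. Detection: immunofluorescence imaging. Buffer or medium: EGM-2, gelatin.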
Cneo AK release = Cryptococcus neoformans cell lysis inducers, primary screen, AK release luminescence, single concentration. lysis activity, % at 15 µM. C. neoformans lysis, adenylate kinase release luminescence, 4 h; normalised: neutral wells 0, clomiphene wells 100. 360,000 compounds, 0.2% hits;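 active = mean lysis activity across replicates of at least 80%, whatever share of replicates individually reach that level; inactive = mean lysis activity below 80%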
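Assay system: C. neoformans cells. Amount: yeast cell density of 5 × 10^6 cells/mL. Technique: AK luminescence. Buffer or medium: YPD. Times: static 4 h at 37 °C with compound, 1 h detection. Dosing: single-point compound dose. Read-out: lysis from increased AK signal.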
Large screens that a line does not name were inactive.

C[C@@H]1CN([C@H](C)CO)S(=O)(=O)c2ccc(C3=CCCCC3)cc2O[C@@H]1CN(C)S(=O)(=O)c1cn(C)cn1	none
C/C=C/c1ccc([C@@H]2[C@@H](CO)N[C@@H]2CN(C(=O)C2CCC2)C(C)C)cc1	none
COC(=O)c1sccc1NC(=O)CC1C(=O)NCCN1C(=O)c1ccccc1 (stereo not drawn)	none
COc1cccc(NC(=S)NC(=O)c2cncc(Br)c2)c1	rRNA inh HTS -24.3
Cc1ccc(N(C)S(=O)(=O)c2ccc3c(c2)CC(C)N3C(=O)C2CC2)cc1 (stereo not drawn)	none (no result: Cneo AK release)
Cc1ccc2nc(-c3ccc(NC(=O)COCC(=O)O)cc3)sc2c1	rRNA inh HTS -35.2 (no result: miR122 inh)
Cc1nc2c(-c3ccc(F)cc3)c(C)[nH]n2c(=O)c1Cl	rRNA inh HTS -23 (no result: E-sel inducer)
Cc1noc(C)c1NC(=O)N(C)C[C@H]1OCCCC[C@H](C)Oc2ccc(NS(=O)(=O)c3cn(C)cn3)cc2C(=O)N([C@H](C)CO)C[C@@H]1C	none
C[C@H](CO)N1C[C@H](C)[C@H](CN(C)C(=O)Nc2ccc3c(c2)OCO3)Oc2ncc(C#CC(C)(C)O)cc2C1=O	Cneo AK release 113
C[C@@H]1CCCCO[C@@H](CN(C)Cc2ccc(Cl)c(Cl)c2)[C@@H](C)CN([C@H](C)CO)C(=O)c2cc(NC(=O)Nc3cccc4ccccc34)ccc2O1	DENV2 CPE rescue 22
O=C(CC(F)(F)F)N1C[C@H]2[C@@H](c3ccccc31)[C@@H](CO)N2CC1CCCCC1	DENV2 CPE rescue inconclusive
O=C(Nc1ccc2c(c1)OCCO2)C(=S)NCc1ccccc1	rRNA inh HTS -31.8 (no result: DENV2 CPE rescue, miR122 inh, Cneo AK release)
C[C@@H]1COC(=O)[C@@H](Cc2ccc(F)cc2)C/C=C\C[C@@H](CC(=O)N[C@H](CO)Cc2ccccc2)C(=O)N1	none
COc1ccc(S(=O)(=O)N(C)C[C@H]2Oc3ccc(NC(=O)CCCN(C)C)cc3CC(=O)N([C@H](C)CO)C[C@H]2C)cc1	DENV2 CPE rescue 28.8 (no result: miR122 inh, Cneo AK release)
CN(C)C(=O)[C@H]1[C@H](CO)[C@H]2Cn3c(ccc(-c4ccccc4F)c3=O)[C@@H]1N2C	none
CCCN1C[C@H](C)[C@@H](OC)CN(C)C(=O)c2ccc(NC(=O)c3ccccc3)cc2OC[C@@H]1C	DENV2 CPE rescue 23 (no result: miR122 inh, Cneo AK release)
COc1ccc2c3c(n(C)c2c1)[C@@H](CO)N(Cc1ccccc1)CC31CN(S(C)(=O)=O)C1	none (no result: miR122 inh, Cneo AK release)
N#Cc1c(-c2ccncc2)c2c([nH]c1=O)-c1ccccc1OC2	none (no result: rRNA inh HTS, miR122 inh, E-sel inducer, Cneo AK release)
CC(C)NC(=O)N1[C@H](CO)[C@@H](c2ccccc2)C12CN(C(=O)CN(C)C)C2	none (no result: miR122 inh, Cneo AK release)
C[C@@H]1CN([C@H](C)CO)C(=O)c2cc(NC(=O)Cn3cnnn3)ccc2O[C@H]1CN(C)Cc1ccc2c(c1)OCO2	DENV2 CPE rescue 21.1
C[C@H]1CN([C@@H](C)CO)C(=O)c2cc(C#CCN(C)C)cnc2O[C@H]1CN(C)C(=O)c1ccc2c(c1)OCO2	none (no result: miR122 inh)
CCCC#Cc1ccc([C@H]2[C@@H](CO)N3CCCCN(Cc4cncnc4)C[C@@H]23)cc1	none
COc1cc(OC)cc(C(=O)N[C@H](C(=O)OCC(=O)Nc2ccc(C)cc2C)C(C)C)c1	none (no result: E-sel inducer)
O=C(Cc1ccccn1)N1CC(=O)N2[C@@H](CO)[C@H](c3ccc(C#CC4CCCC4)cc3)[C@@H]2C1	none (no result: miR122 inh, Cneo AK release)
C[C@@H]1CN([C@H](C)CO)C(=O)c2cccc(NC(=O)CCCCCC(=O)Nc3ccccc3N)c2O[C@@H]1CN(C)S(=O)(=O)c1cn(C)cn1	E-sel inducer 391.2 (no result: miR122 inh, Cneo AK release)
CCCNC(=O)N1[C@H](CO)[C@@H](c2ccccc2)C12CN(C(=O)C1CCCCC1)C2	DENV2 CPE rescue 85 (no result: miR122 inh, Cneo AK release)
COC(=O)[C@H](Cc1ccccc1)NC(=O)N1CCCCCC1	none (no result: E-sel inducer)
CCc1nn2cc(C(=O)c3cc(Cl)ccc3O)cnc2c1-c1ccc(F)cc1	rRNA inh HTS -18 (no result: miR122 inh, Cneo AK release)
N#CC1=C(N)Oc2cc(N)ccc2C1c1ccccc1Cl (stereo not drawn)	none (no result: E-sel inducer)
C[C@@H]1CCCCO[C@H](CN(C)Cc2ccc(Cl)c(Cl)c2)[C@H](C)CN([C@@H](C)CO)C(=O)c2cc(NC(=O)c3ccccc3)ccc2O1	DENV2 CPE rescue 82
CCNC(=O)C[C@@H]1CC[C@H]2[C@H](COc3ccc(NC(=O)c4cccc(C(F)(F)F)c4)cc3C(=O)N2C)O1	none
CCCN1C[C@@H](C)[C@H](OC)CN(C)C(=O)c2cc(NC(=O)c3cnccn3)ccc2OC[C@H]1C	none (no result: miR122 inh)
O=C(C[C@H]1CC[C@@H](NC(=O)NC2CCCC2)[C@@H](CO)O1)NCc1ccc(F)cc1	none
COc1ccc(CCNC(=O)c2ccc(COc3ccccc3OC)o2)cc1	none (no result: miR122 inh, E-sel inducer)
COc1ccc(S(=O)(=O)N(C)C[C@H]2Oc3c(NC(=O)CCCCCC(=O)Nc4ccccc4N)cccc3C(=O)N([C@H](C)CO)C[C@@H]2C)cc1	none (no result: miR122 inh, Cneo AK release)
O=C(NNC(=S)NC1CCCCC1)c1sc2ccccc2c1Cl	rRNA inh HTS -20 (no result: miR122 inh, Cneo AK release)
O=C(C[C@H]1CC[C@H]2[C@@H](COC[C@@H](O)CN2C(=O)c2ccc(F)cc2)O1)N1CCOCC1	Cneo AK release 105.0
CCOC(=O)Nc1ccc(C(=O)/C=C/c2ccccc2)cc1	rRNA inh HTS -25.5 (no result: E-sel inducer)
Cc1c(Br)c([N+](=O)[O-])nn1C(C)C(=O)N1CCc2ccccc2C1 (stereo not drawn)	DENV2 CPE rescue 24 (no result: miR122 inh)
CCC(=O)Nc1ccc2c(c1)OC[C@@H](C)N(Cc1cccnc1)C[C@@H](C)[C@@H](OC)CN(C)C2=O	none (no result: miR122 inh)
C[C@H](O)[C@@H]1CN2CCc3c([nH]c4ccccc34)[C@@H]2C[C@@H]1N(C)C(=S)Nc1ccc(C#N)cc1	DENV2 CPE rescue 25
Cc1ccccc1-c1ccc([C@@H]2[C@@H](CO)N3C(=O)CN(C(=O)Nc4ccccc4)C[C@H]23)cc1	none (no result: DENV2 CPE rescue, miR122 inh, E-sel inducer, Cneo AK release)
O=C(C[C@H]1CC[C@@H]2[C@H](COC[C@@H](O)CN2Cc2ccccc2F)O1)NC1CCC1	none
CCc1nc(SCc2ccccc2C)n[nH]1	DENV2 CPE rescue 32.3 (no result: E-sel inducer)
C[C@@H]1CN([C@@H](C)CO)C(=O)c2cc(C3=CCCCC3)cnc2O[C@H]1CN(C)S(C)(=O)=O	none (no result: DENV2 CPE rescue, Cneo AK release)
COc1ccc(OCCOC(=O)CN2C(=O)NC3(CCCC3)C2=O)cc1	DENV2 CPE rescue inconclusive (no result: E-sel inducer)
C[C@@H]1CCCCO[C@@H](CN(C)S(=O)(=O)c2ccccc2)[C@@H](C)CN([C@H](C)CO)C(=O)c2cc(NC(=O)Nc3ccc(F)cc3)ccc2O1	none
C[C@H](CO)N1C[C@H](C)[C@H](CN(C)S(=O)(=O)c2cn(C)cn2)OCCCC[C@H](C)Oc2ccc(NS(=O)(=O)c3cccs3)cc2C1=O	none
Cc1noc(C)c1NC(=O)N[C@H]1CC[C@H](CCNC(=O)C2CCCC2)O[C@@H]1CO	DENV2 CPE rescue 20
NC(=S)N/N=C/c1ccc(-c2cc(Cl)ccc2Cl)o1	rRNA inh HTS -21, Cneo AK release 111 (no result: DENV2 CPE rescue, E-sel inducer)

Compound activity as filed in PubChem BioAssay.
